Compounds with a hit are over-represented: about 1.8% of the library has one in this group of screens.
CAL PDZ FP-1: blocks peptide binding to the human CAL PDZ domain; inhibition, % at 24.9 µM; 0.92% of 300,000 active; Q9HD26; AID 602252; purified CAL PDZ, TMR-peptide fluorescence polarization, 1 h;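 active = mean inhibition of at least 30% with at least half of replicates also reaching 30%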;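 note: 0% = DMSO neutral control and 100% = excess unlabeled competitor peptide PRC23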
CAL PDZ FP-2: blocks peptide binding to human CAL PDZ domain | Q9HD26 | 0.02% of 330,000 active | purified CAL PDZ, TMR-peptide fluorescence polarization, 1 h | inhibition, % at 20 µM | AID 504414;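 active = highest replicate inhibition of at least 40%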;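 note: plate controls were DMSO neutral control wells for no effect and unlabeled competitor peptide control wells for full effect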
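Test system: tagged CAL PDZ domain / Buffer or medium: sodium phosphate/NaCl buffer pH 7.4 with TCEP, IgG, Thesit / Reagent: TMR-labelled reporter peptide T*-PRC34 bound in PDZ groove / Compound dosing: single point, 20 µM / Schedule: 1 h incubation at room temperature before polarization reading / Technique: fluorescence polarization (mP) / Benchmarks: unlabelled peptide, DMSO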
Tn6 DDE FP: disrupts Tn6 cyclic peptide binding to fibrin D-Dimer-E complex | P02675 | Fibrin DD(E) TRITC-Tn6 fluorescence polarization displacement | inhibition, % at 8.3 µM | 0.21% of 370,000 active | AID 720509;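 active = inhibition above a per-campaign cutoff: mean of compounds within control limits plus 3 SD, cut at about 15% in these data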;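 note: 0% = median of all compound wells on the plate and 100% = blocking peptide control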
Target sequence (P02675 whole entry, looked up): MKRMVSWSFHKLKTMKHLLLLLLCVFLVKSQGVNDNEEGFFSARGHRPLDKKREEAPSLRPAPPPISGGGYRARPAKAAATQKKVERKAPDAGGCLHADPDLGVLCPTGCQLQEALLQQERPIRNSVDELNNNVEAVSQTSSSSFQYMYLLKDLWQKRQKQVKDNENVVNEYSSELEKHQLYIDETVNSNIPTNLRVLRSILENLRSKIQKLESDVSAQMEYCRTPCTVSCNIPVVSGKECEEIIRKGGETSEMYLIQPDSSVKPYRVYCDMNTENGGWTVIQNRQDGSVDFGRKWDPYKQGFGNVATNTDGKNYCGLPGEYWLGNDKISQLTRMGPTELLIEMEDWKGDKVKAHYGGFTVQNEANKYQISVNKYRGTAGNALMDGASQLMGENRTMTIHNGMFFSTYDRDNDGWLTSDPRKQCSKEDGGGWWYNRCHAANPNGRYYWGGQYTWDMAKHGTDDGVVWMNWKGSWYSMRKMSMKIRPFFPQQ
GRK2 aptamer HTS: human GRK2 inhibition via aptamer displacement; P25098; bead flow cytometry, FAM-aptamer displacement from GRK2; 0.59% of 330,000 active; inhibition of aptamer binding, % at 10 µM;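 active = inhibition of aptamer binding above 40%, roughly 3 SD of noise, on plates passing a quality check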;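 note: median bead fluorescence of bound FAM aptamer so fluorescent compounds give negative values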
ARNT TACC3 PPI: ARNT/TACC3 interaction disruption | 0.66% of 390,000 active | inhibition, % at 9.99 µM | AlphaScreen His-ARNT PAS-B/GST-TACC3 binding, luminescence; TACC3 fragment carries E629A point mutation | Q9Y6A5;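 active = mean inhibition of replicates at least 50% and at least half of replicates each reaching 50%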;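 note: 0% = complete ARNT plus TACC3 wells and 100% = ARNT alone without TACC3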
Tn7 DDE FP: disrupts Tn7 cyclic peptide binding to fibrin D-Dimer-E complex | FP displacement of FITC-Tn7 peptide from fibrin DD(E); 0% = median of compound wells per plate | inhibition, % at 8.3 µM | 0.13% of 370,000 active | AID 720508;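 active = inhibition above the mean of compounds falling within the control limits plus 3 SD of them, cut at about 14% in these data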;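 note: 0% = plate median of compound wells and 100% = 10 µM Aha-Tn7 peptide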
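Test system: human clot-derived fibrin DD(E) complex / Quantity: 2 µM final DD(E) protein / Incubation: 10 min plus 3 h, room temperature / Measured by: fluorescence polarization / Benchmarks: high control of 10 µM Aha-Tn7 peptide / Replicates: singlicate testing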
An asterisk follows results filed as active; . = no result shown; + = active, no number.

SMILES | CAL PDZ FP-1 | CAL PDZ FP-2 | Tn6 DDE FP | GRK2 aptamer HTS | ARNT TACC3 PPI | Tn7 DDE FP
O=C(N/N=C(\c1ccccc1)c1cccnc1)c1cccc(F)c1 | -1.8 | -4.3 | 6.5 | 3.0 | 56.9* | 4.6
O=C(NC(=S)NNC(=O)c1ccccc1O)c1ccc(F)cc1 | 3.8 | -0.2 | -1.1 | 0.0 | 18.7* | 2.2
NC(=O)NC(CC(=O)NNC(=O)c1ccccn1)c1ccccc1Cl (stereo not given) | 108.9* | 0.6 | -3.3 | 0.0 | 31.3 | -7.1
CC(C)(C)C1=Nn2c(nnc2-c2ccccn2)SC1 | -2.0 | -2.6 | -8.6 | 3.0 | 72.3* | -2.9
OC1(c2ccc3ccccc3c2)CCN(Cc2ccccc2)C1 (stereo not given) | 38.2* | -1.1 | . | 0.0 | -1.2 | .
Cc1onc(-c2c(F)cccc2Cl)c1C(=O)NCc1ccccn1 | 87.7* | -0.8 | -7.5 | 0.0 | 4.8 | -5.6
COC(=O)C[C@H]1CC[C@@H](NC(=O)c2ccncc2)[C@@H](CO)O1 | . | . | 1.4 | . | . | 7.4
O=C(Cc1cccnc1)N1[C@H](CO)[C@H]2c3ccccc3NC[C@H]21 | . | . | . | . | 2.9 | .
O=C(NCC1(N2CCCCC2)CCCCC1)c1ccc(NS(=O)(=O)c2ccccc2)cc1 | -2.0 | -0.4 | 6.7 | 1.0 | + | -3.0
O=C(/C=C/c1ccc(F)cc1)NC(=S)NNC(=O)c1cnccn1 | -1.2 | -0.5 | -5.9 | 1.0 | 63.9* | 0.0
CC(C)N(C(=O)[C@H]1C[C@H](CC(=O)NC(C)(C)C)C(=O)N2CCc3c([nH]c4cc(-c5ccco5)ccc34)[C@]12C)C(C)C | 2.2 | -0.5 | 3.0 | 2.0 | 5.0 | 7.0
CCOCCc1nnc(NC(=O)CS(=O)(=O)c2ccc(C)cc2)s1 | 92.9* | 0.0 | -2.2 | 1.0 | -2.8 | 5.4
CC(C)c1nc(C#N)c(NCCCn2ccnc2)o1 | . | -1.8 | 4.4 | 5.0 | 8.8 | -6.0
COc1ccccc1CCNS(=O)(=O)c1cn(C)c(=O)n(C)c1=O | -0.1 | -1.3 | -1.9 | 0.0 | -33.7 | 1.5
COc1ccc(NC(=O)Nc2cccc3c2O[C@H](CN(C)C(=O)Nc2ccc(F)cc2)[C@H](C)CN([C@@H](C)CO)C3=O)cc1 | . | . | . | . | 3.2 | .
CC(C)(C)[C@H]1COC(=O)CCCC/C=C\C[C@H](CC(=O)N(CCO)Cc2ccccc2)C(=O)N1 | 105.9* | -0.7 | -3.4 | 0.0 | 1.4 | -4.9
Cc1ccc(NC(=O)c2ccc(S(=O)(=O)N3CCC(C)CC3)cc2)nc1 | 47.9* | -0.1 | 0.5 | 0.0 | -3.7 | 3.9
COc1ccc(O)c(/C=N/NC(=S)Nc2cccc(S(=O)(=O)N(C)C)c2)c1 | -3.5 | 0.6 | 1.4 | 2.0 | 65.5* | 1.5
COc1cc(OC)cc(C(=O)Nn2cc(C(=O)Nc3ccccc3F)c3ccccc3c2=O)c1 | 4.2 | -1.0 | 0.9 | 0.0 | . | 4.2
Cc1c(CC(=O)N[C@@H](C)C(=O)O)c(=O)oc2cc3occ(-c4ccccc4)c3cc12 | -9.8 | -3.0 | 7.9 | 0.0 | 48.1* | -1.8
O=C(O)c1ccc(N=Nc2c(O)ccc3ncccc23)cc1 | 1.9 | -1.3 | -6.8 | 0.0 | 61.9* | -1.0
O=C1CCC[C@@H]2[C@@H](Cc3ccccc3)[C@H](N3CCN(c4ccccc4)CC3)C[C@@H]3CCN1[C@@H]32 | -1.7 | -0.4 | -1.3 | . | 8.2 | 4.4
O=C(COC(=O)Cc1ccc(Cl)cc1)Nc1ccc(OC(F)F)cc1 | 0.9 | -1.1 | 0.1 | 44.0* | -7.9 | 9.7
C[C@@H]1CCCCO[C@@H](CN(C)S(=O)(=O)c2ccc(F)cc2)[C@@H](C)CN([C@@H](C)CO)C(=O)c2cc(NC(=O)NC3CCCCC3)ccc2O1 | . | . | . | . | 3.8 | .
COc1ccc(NC(=O)Nc2ccc3c(c2)C(=O)N([C@H](C)CO)C[C@@H](C)[C@@H](CN(C)S(=O)(=O)c2ccc(Cl)cc2)O3)cc1 | . | . | . | . | -8.1 | .
SMILES | CAL PDZ FP-1 | CAL PDZ FP-2 | Tn6 DDE FP | GRK2 aptamer HTS | ARNT TACC3 PPI | Tn7 DDE FP
O=C(CSc1nnc(CNC(=O)c2cccs2)o1)Nc1ccc(Br)cc1 | 43.6* | -1.9 | -1.9 | 3.0 | 4.8 | -0.8
O=C(COC(=O)c1ccc(O)cc1O)Nc1ccc2ccccc2c1 | 4.2 | -0.4 | 0.3 | 0.0 | 1.4 | -7.0
O=C(COc1ccccc1[N+](=O)[O-])NCC1COc2ccccc2O1 (stereo not given) | 30.1* | -0.3 | 3.7 | 14.0 | 17.0 | -8.2
COc1ccc(O)c(C(=O)c2coc(=N)c(C(=O)Nc3ccc(SC(F)F)cc3)c2)c1 | 39.8* | -1.1 | -1.8 | 0.0 | -7.4 | 1.5
O=C(Nc1ccc2oc(-c3ccccc3Cl)nc2c1)c1ncn[nH]1 | -6.7 | -4.4 | -2.9 | 0.0 | 49.9* | 1.1
C[C@@H]1CCCCO[C@@H](CN(C)C(=O)Nc2ccc3c(c2)OCO3)[C@H](C)CN([C@@H](C)CO)C(=O)c2cc(NS(=O)(=O)c3cccs3)ccc2O1 | . | . | . | . | -2.7 | .
CN(C)CC(=O)N1[C@@H](C#N)[C@@H](c2ccc(C#CC3CCCC3)cc2)[C@@H]1CO | . | . | . | . | 3.1 | .
O=C(Nc1nc(-c2ccccn2)cs1)c1cccc(-n2cnnn2)c1 | 16.0 | 0.5 | -11.4 | 11.0 | 70.5* | -2.1
Nc1nc(SCC(=O)c2ccc(Cl)cc2)c2ncn(C3OC(CO)C(O)C3O)c2n1 (stereo not given) | 53.0* | 7.1 | -0.1 | . | 1.6 | 1.1
CC(Cc1cccnc1)NC(=O)c1ccccc1OC1CCN(S(C)(=O)=O)CC1 (stereo not given) | 31.0* | -1.9 | 1.9 | 2.0 | -11.0 | -2.6
O=C(Cc1ccccc1)NCC(=O)N1CCc2ccccc2C1 | 0.3 | -0.4 | 0.4 | 0.0 | -0.2 | 7.5
COc1ccc(/C=C2/SC(=S)N(CCCC(=O)Nc3ccc(O)cc3)C2=O)cc1 | 46.1* | -0.5 | -6.4 | 1.0 | 2.1 | 1.6
CC(=O)NC(C)c1cc(F)c2cccnc2c1O (stereo not given) | -1.2 | 0.0 | -6.8 | 2.0 | 74.5* | -5.0
COc1ccc(NC(=O)Nc2ccc3c(c2)[C@@H]2C[C@H](CC(=O)NCc4ccc(-c5ccccc5)cc4)O[C@@H](CO)[C@@H]2O3)cc1 | . | . | . | . | -6.3 | .
Cc1cccc(C)c1OCC(=O)N/N=C/c1ccncc1 | 0.5 | -1.3 | -2.1 | 42.0* | 27.6 | 0.4
COCCCNC(=O)CCC(=O)Nc1ccc2nc(N3CCOCC3)cc(C)c2c1 | -2.2 | -1.1 | -4.1 | 0.0 | -1.2 | -2.9
O=C(COc1ccc2cc(Br)ccc2c1)N1CCOCC1 | 102.5* | -1.3 | 4.0 | 1.0 | . | -2.0
Cc1onc(-c2ccccc2)c1C(=O)NCCN1CCOCC1 | -0.5 | 0.0 | -1.6 | 1.0 | -8.5 | 2.1
CS(=O)(=O)N(CC(N)=O)c1cccc(Br)c1 | -6.2 | -1.1 | 7.7 | 1.0 | -5.9 | 3.9
C=CCN1C(=O)/C(=C/c2ccsc2)SC1=S | -4.9 | 30.5 | 0.0 | 1.0 | . | -6.9
CC(C)NC(=O)Nc1ccc2c(c1)CC(=O)N([C@H](C)CO)C[C@H](C)[C@H](CN(C)C(=O)NC(C)C)O2 | . | . | . | . | -4.5 | .
